Assay outcomes as filed in PubChem.
SKN-1 inh: blocks SKN-1 activity in C. elegans; inhibition, % at 21.8 µM; C. elegans VP596 Pgst-4::GFP/RFP ratio, acrylamide-induced, 24 h; AID 624304; actives 0.49% (n = 360,000);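 active means interference check ratio from 0.5 to 1.5 plus GFP to RFP signal ratio inhibition reaching or exceeding a fixed threshold, cut at about 30% in these data, passing the limit was not always enough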
MT1-MMP act inh: MT1-MMP (human) activation inhibition; P50281; HT1080 RFP-PRO-GFP cells, GFP/RFP ratio fluorescence, overnight; percent of plate control window, DMSO zero; GFP/RFP ratio change, % at 20 µM; actives 0.061% (n = 360,000);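 active means GFP/RFP ratio change of at least 30% with cell ATP level not reduced by more than half and red fluorescence within 50% of control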
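Test system: HT1080 RFP-PRO-GFP cells; Benchmarks: DMSO and RFP-L50D-GFP cell wells; Timing: cells overnight before dosing, compound overnight, 37 °C, 5% CO2; Compound: one 20 µM compound dose with 1% DMSO; Read-out: GFP/RFP fluorescence ratio.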
eIF4H FP inh: inhibitors of RNA binding by human eIF4H; Q15056; actives 0.94% (n = 290,000); eIF4H fluorescence polarization binding assay; inhibition, % at 35 µM;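 further: calls also rest on retests at 20 µM and on dose response follow-up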
MLLE-PAM2 inh: blocks PAM2 peptide binding to the PABP1 MLLE domain | P11940 | GST-MLLE / FITC-PAM2 fluorescence polarization | actives 0.36% (n = 360,000) | inhibition, % at 20 µM; in the data active means inhibition above about 35%, passing the limit was not always enough;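 further: plate controls were DMSO wells with GST-MLLE for no effect and wells lacking GST-MLLE protein for full effect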
Target sequence (P11940 whole entry, looked up, the tested form may be a part): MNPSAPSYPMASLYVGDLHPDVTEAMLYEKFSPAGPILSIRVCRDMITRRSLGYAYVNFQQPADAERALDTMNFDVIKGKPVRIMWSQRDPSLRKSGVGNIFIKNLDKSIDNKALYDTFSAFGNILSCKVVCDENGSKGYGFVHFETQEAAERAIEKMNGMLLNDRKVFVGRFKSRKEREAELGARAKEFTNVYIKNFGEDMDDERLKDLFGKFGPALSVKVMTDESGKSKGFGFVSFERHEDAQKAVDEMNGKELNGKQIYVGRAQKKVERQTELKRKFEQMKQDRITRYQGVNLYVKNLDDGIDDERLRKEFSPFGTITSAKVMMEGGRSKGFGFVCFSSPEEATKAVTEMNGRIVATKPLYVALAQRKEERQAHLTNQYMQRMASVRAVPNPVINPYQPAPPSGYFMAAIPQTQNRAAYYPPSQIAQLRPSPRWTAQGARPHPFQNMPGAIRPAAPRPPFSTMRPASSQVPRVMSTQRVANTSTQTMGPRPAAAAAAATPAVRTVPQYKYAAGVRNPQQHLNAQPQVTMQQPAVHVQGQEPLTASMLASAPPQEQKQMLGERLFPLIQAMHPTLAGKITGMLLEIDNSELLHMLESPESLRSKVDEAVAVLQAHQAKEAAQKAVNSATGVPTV
PABP FP inh: blocks human PABP binding to poly(A) RNA | P11940 | fluorescence polarization | calls only at 35 µM | actives 1% (n = 290,000);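 further: calls also rest on retests at 20 µM and on dose response follow-up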
Numbers without * were called inactive; i = inactive; ? = inconclusive; . = not tested or not shown; + = active, no number. Hits are enriched below; roughly 1.8% of the tested compounds scored in any of these assays. Unless noted, how the calls were made is not given here.

SMILES	SKN-1 inh	MT1-MMP act inh	eIF4H FP inh	MLLE-PAM2 inh	PABP FP inh
C/C(=N\NC(=O)COc1cccc(Cl)c1)c1ccc2c(c1)OCCO2	2	4	+	-8	i
CC(=O)N1CCOc2ccc(S(=O)(=O)NC[C@H]3O[C@@H](n4cnc5c(N)ncnc54)[C@H](O)[C@@H]3O)cc21	14	1	.	-6	.
O=C(NC1CC1)c1ccccc1	13	3	.	13	.
Cn1c(=O)c(NCCO)c2c3c(cccc31)C(=O)c1ccccc1-2	-5	-186	?	i	?
N#Cc1c(N)sc(=S)c2c1CCCC2	-4	-12	?	48*	?
C/C(=N\Nc1ccc(C(=O)O)cc1)c1nc2ccccc2n1C	.	.	+	.	+
CCCCc1c(C)nc2ccc(C(=O)OCC)cc2c1Cl	10	-5	3	-7	+
CCN(CC)c1ccc2cc(C(=O)Nc3cccnc3N3CCOCC3)c(=O)oc2c1	.	.	63*	.	+
CCn1c(CSc2n[nH]c(N)n2)nc2cc(C(=O)O)ccc21	37*	24	27	19	i
CC(=O)N(/N=C1\Sc2ccccc2C1=O)c1ccccc1	13	-4	-4	9	i
Cc1cc(CC(C)C)n(-c2nc3ccccc3c(=O)n2OCc2ccccc2)n1	37*	.	3	-2	i
CCOc1ccc(C2Nc3cccc4cccc(c34)N2)cc1OC	-1	3	103*	-11	+
CCOC(=O)[C@H]1[C@H]2COc3ccc(Cl)cc3[C@@H]2N2C(=O)[C@@H](CO)NC(=O)[C@@]12C	-1	2	.	3	.
C=CCn1c(SCC(=O)N2CCOCC2)nc2scc(-c3ccco3)c2c1=O	2	-16	66*	-8	+
Cc1ccc(-c2csc(Nc3ccccn3)n2)cc1	26	-2	-4	6	i
CCCc1cnc(Nc2nc(C(N)Cc3ccc(C(F)(F)F)cc3)cs2)nc1 (stereo unspecified)	15	-6	.	6	.
Cc1ccc(S(=O)(=O)N2CCCCC2)cc1NC(=O)CNCc1ccco1	-5	4	83*	2	+
CN(CCCC(=O)NCc1ccc2c(c1)OCO2)S(=O)(=O)c1ccc([N+](=O)[O-])cc1	14	1	0	-1	i
COc1cc(C(=O)NNC(=S)NC(=O)c2ccc(Cl)cc2)cc(OC)c1OC	5	13	12*	16	i
Cc1cccc(N(C(=O)c2csnn2)C(C(=O)NC2CCCCC2)c2ccncc2)c1 (stereo unspecified)	8	-3	-7	21	i
O=C(/C=C/c1ccc(-c2ccccc2[N+](=O)[O-])o1)c1ccco1	8	44	69	52*	i
CC(NS(=O)(=O)c1ccc2c(c1)OCCCO2)C(=O)O (stereo unspecified)	-13	5	8	3	i
Cc1c(C(=O)O)cccc1-c1ccc(/C=C2\SC(=O)NC2=O)o1	5	12	54*	-6	+
C[C@H](CO)N1C[C@H](C)[C@@H](CN(C)S(C)(=O)=O)Oc2ccc(N(C)C)cc2C1=O	10	2	.	-15	.
Cc1cc(C)n2c(SCc3c(C)noc3C)nnc2n1	33*	3	-9	1	i
SMILES	SKN-1 inh	MT1-MMP act inh	eIF4H FP inh	MLLE-PAM2 inh	PABP FP inh
COc1ccc2c(=O)c3c(=O)n(-c4ccc(C)cc4)c(-c4ccccc4)nc3oc2c1	.	.	7	.	i
C=CCN=c1scc(-c2ccco2)n1/N=C/c1ccc(O)c(O)c1O	8	-8	92*	11	+
O=C(COC(=O)c1n[nH]c(=O)c2ccccc12)Nc1ccccc1	8	1	.	-4	.
CCc1c(-c2ccc(OC)cc2)ncn1Cc1cccc(-c2ccccc2)c1	0	10	.	.	.
O=C(Cn1cc(F)c(=O)[nH]c1=O)c1ccco1	10	2	.	13	.
CCCCn1c(/C=C/c2ccco2)nc2ccccc21	11	-4	52*	-21	+
NC(=O)C1=C[C@H](c2ccc(C(F)(F)F)cc2)C[C@H](OCc2ccc(CO)cc2)O1	7	3	?	18	+
Cc1ccc(NC(=O)N2CCCC2C(=O)Nc2c(C)cc(C)cc2C)cc1 (stereo unspecified)	31	-1	2	-1	i
CC(C)OC(=O)c1nn2c(C(F)(F)F)cc(-c3ccc(Br)o3)nc2c1Br	14	-95	44*	26	+
O=C(N/N=C/c1ccc([N+](=O)[O-])o1)c1cc2ccccc2o1	2	-11	70*	-11	+
COc1ccc(S(=O)(=O)Nc2cc3c4c(oc3c3ccccc23)CC(C)(C)CC4=O)cc1	35*	-26	6	15	i
O=C(NC1CCCCCC1)C(=S)N1CCOCC1	-4	1	6	44*	i
c1ccc2[nH]c(CSc3nc4ccccc4o3)nc2c1	-3	-1	-15	35*	i
CCc1nnc(NS(=O)(=O)c2ccc(NS(=O)(=O)c3ccc(NC(C)=O)cc3)cc2)s1	.	.	3	.	i
Cc1noc(C)c1C(=O)N(CC(=O)Nc1ccccc1Br)Cc1ccco1	5	4	.	4	.
C/C(=N\NC(=O)CSCc1ccc(Cl)cc1)c1ccc2c(c1)OCCO2	-6	3	-4	2	i
COC(=O)C[C@H]1C=C[C@@H](NS(=O)(=O)c2ccccc2)[C@@H](CO)O1	0	1	.	.	.
CCCCCC(=O)N1CC2(CC(c3cccc(NC(=O)[C@@H]4CCC(=O)N4)c3)=NO2)C[C@@H]1C(N)=O (stereo partly specified)	17	1	5	0	i
Cc1ccccc1Cn1c(C)cc(C)c(C#N)c1=O	-3	3	+	-3	+
CCCC#Cc1ccc2c(c1)O[C@H](CN(C)S(=O)(=O)c1cccc(OC)c1)[C@H](C)CN([C@H](C)CO)S2(=O)=O	-2	-11	.	15	.
CCCCNC(=O)C1(C)CCN1Cc1ccc(C#N)cc1 (stereo unspecified)	6	0	.	2	.
Cc1cc(/C=C(/C#N)C(=O)Nc2ccccc2)c(C)n1-c1cccnc1	-2	-5	14	7	i
COC(=O)[C@H](Cc1ccccc1)NC(=O)/C=C/[C@H]1O[C@@H](n2cc(C)c(=O)[nH]c2=O)C[C@@H]1O	7	3	.	14	.
CSc1nc(NCCN(C)C)c2sc3nc(-c4ccco4)c4c(c3c2n1)CCC4	17	3	.	-12	.
COc1ccc(C(=O)NC(=S)NC2CCSC2=O)cc1 (stereo unspecified)	4	-3	-3	38*	i
